According to ChEMBL document CHEMBL1123647, “(+)-cis-8-Hydroxy-1-methyl-2-(di-n-propylamino)tetralin: a potent and highly stereoselective 5-hydroxytryptamine receptor agonist” (1987):

Legend:
Format in all cases: functional
Settings in all cases: sc
[1] = tested on: Rattus norvegicus; assay: Effective dose required for half maximal decrease of 5-HTP formation after subcutaneous administration of compound in hemispheres (cortex) for rat brain
Summary of the method: (§1)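 Reserpinized rats (reserpine 5 mg/kg ip, in glucose solution with a little acetic acid). Compounds were dissolved in saline, pH near neutral, and given sc. Brain 5-HTP was measured by HPLC with electrochemical detection. ED50 is the dose giving a half-maximal decrease of 5-HTP formation in that brain part, from a dose-response curve of five to six dose levels, n = 3-4.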

[2] = tested on: Rattus norvegicus; assay: Effective dose required for half maximal decrease of DOPA accumulation after subcutaneous administration in striatum tissue of rat brain
Summary of the method: (§2)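 Reserpinized rats (reserpine 5 mg/kg ip) received compound in saline sc. Brain DOPA was measured by HPLC with electrochemical detection. ED50 is the dose giving a half-maximal decrease of DOPA formation, from a dose-response curve of three to five dose levels, n = 3. Maximal reduction was taken as 65% of control for limbic tissue and 80% for striatum.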

[3] = tested on: Rattus norvegicus; assay: Effective dose required for half maximal decrease of 5-HTP formation after subcutaneous administration of compound in limbic tissue of rat brain; summary of the method: as §1
[4] = tested on: Rattus norvegicus; assay: Effective dose required for half maximal decrease of DOPA accumulation after subcutaneous administration in limbic tissue of rat brain; summary of the method: as §2
[5] = tested on: Rattus norvegicus; assay: Effective dose required for half maximal decrease of 5-HTP formation after subcutaneous administration of compound in striatum tissue of rat brain; summary of the method: as §1

SMILES | ED50 [1] | ED50 [2] | ED50 [3] | ED50 [4] | ED50 [5]
CCCN(CCC)[C@@H]1CCc2cccc(O)c2[C@H]1C | > 50 µmol/kg | > 50 µmol/kg | > 50 µmol/kg | > 50 µmol/kg | > 50 µmol/kg
CCCN(CCC)[C@@H]1CCc2cccc(O)c2C1 | 0.077 µmol/kg | > 45 µmol/kg | 0.061 µmol/kg | > 45 µmol/kg | 0.065 µmol/kg
CCCN(CCC)[C@@H]1CCc2cccc(OC)c2[C@@H]1C | 0.77 µmol/kg | 1.88 µmol/kg | 0.53 µmol/kg | 1.71 µmol/kg | 0.6 µmol/kg
CCCN(CCC)[C@@H]1CCc2cccc(OC)c2[C@H]1C | > 50 µmol/kg | > 50 µmol/kg | > 50 µmol/kg | > 50 µmol/kg | > 50 µmol/kg
CCCN(CCC)[C@@H]1CCc2cccc(O)c2[C@@H]1C.Cl |  | > 50 µmol/kg |  | > 50 µmol/kg | 
